MrgX1 PAM: allosterically activates human MrgX1 receptor signaling; Q96LB2; MrgX1-HEK293, Fluo-4 calcium flux, FDSS; hits give high values; B-score at 10 µM; 0.63% of 310,000 active; AID 588675;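 active = plate-corrected calcium response at least 3 library SD above typical, normal starting fluorescence, not activating the receptor alone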;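 note: compound read alongside a low EC10 to EC30 dose of BAM8-22 agonist; peak minus trough fluorescence over baseline measured at the second addition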
Target sequence (Q96LB2 whole entry, looked up): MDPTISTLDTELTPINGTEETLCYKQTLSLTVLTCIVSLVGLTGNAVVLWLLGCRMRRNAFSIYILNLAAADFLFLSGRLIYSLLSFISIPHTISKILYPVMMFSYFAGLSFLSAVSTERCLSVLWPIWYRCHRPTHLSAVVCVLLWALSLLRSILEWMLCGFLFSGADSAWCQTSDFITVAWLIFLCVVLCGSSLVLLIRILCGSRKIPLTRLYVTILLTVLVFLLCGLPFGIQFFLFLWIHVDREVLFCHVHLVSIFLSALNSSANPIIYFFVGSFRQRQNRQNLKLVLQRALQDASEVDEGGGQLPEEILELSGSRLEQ
MrgX1 antag: blocks BAM8-22 activation of human MrgX1 receptor. MRGX1-HEK293 calcium flux, Fluo-4, BAM8-22 antagonism; hits give low values. B-score at 10 µM. AID 588676. 1.3% of 310,000 active;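 active = calcium-response B-score plate-corrected more than 3 library SD below zero, starting fluorescence within 5 deviations, no agonist response on first addition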;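 note: peak minus trough fluorescence over baseline after final BAM8-22 challenge near maximal dose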
RGS4 block: human RGS4 inhibition; P49798; HEK293 M3R/RGS4 inducible, Fluo-4 calcium flux; hits give high values; triggered by carbachol at its EC20; B-score at 10 µM; 0.45% of 310,000 active;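 active = B-score, a plate-corrected calcium signal, over three deviations above library mean, with baseline fluorescence within five deviations of library mean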;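 note: RGS4 expression induced by doxycycline in cells with stable M3 receptor; B-score is computed from the integrated fluorescence ratio over baseline after carbachol; higher B-score means a larger calcium signal and so more RGS4 inhibition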
Target sequence (P49798 whole entry, looked up): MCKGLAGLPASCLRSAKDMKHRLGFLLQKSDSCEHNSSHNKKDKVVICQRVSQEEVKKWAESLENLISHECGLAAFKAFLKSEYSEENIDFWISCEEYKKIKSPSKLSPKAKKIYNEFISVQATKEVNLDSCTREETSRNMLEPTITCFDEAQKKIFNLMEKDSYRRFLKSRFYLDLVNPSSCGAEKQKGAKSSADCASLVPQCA
MrgX1 agonist: agonists of human MrgX1 receptor; Q96LB2; MrgX1-HEK293 cells, Fluo-4 calcium fluorescence, agonist mode; hits give high values; B-score at 10 µM; 0.44% of 310,000 active;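 active = calcium response B-score plate-corrected fluorescence ratio at least 3 library SD, with starting fluorescence B-score inside 5 SD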
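System: HEK293 cells stably expressing human MrgX1 receptor; Dosing: test compound in the initial addition of three; Schedule: overnight plating, then 30 min 37 °C plus 30 min room-temperature dye loading; Detection: kinetic calcium dye fluorescence, Fluo-4 NW; Controls: per-plate positive and negative controls for Z′ factor.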
RGS4 act: RGS4 potentiation or activation; AID 463111; 0.92% of 310,000 active; B-score at 10 µM; HEK293 M3R/inducible RGS4, carbachol calcium flux Fluo4; hits give low values;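 active = B-score of the integrated calcium signal more than 4 SD below the library mean, with starting fluorescence not abnormally high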;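 note: negative B-score means reduced calcium response which marks RGS4 activation or potentiation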
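Assay system: HEK293 FlpIn-TREx cells, stable M3R, doxycycline-inducible RGS4 / Probe or stimulus: carbachol, ECmax concentration / Times: overnight RGS4 induction, 30 min dye load 37 °C, 20 min compound RT / Signal: kinetic calcium fluorescence imaging with Fluo4-AM dye, 2 µM / Measure: Agonist-evoked peak-minus-minimum fluorescence over baseline, integrated ratio, B score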
RGS4 inh valid: validation of RGS4 inhibitors; shares compounds with RGS4 block; HEK293 M3R/RGS4, carbachol calcium Fluo-4 fluorescence; carbachol added at its EC20; 0 = buffer wells, 100 = carbachol control; calcium response, % at 10 µM; 65% of 1,700 active;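 active = duplicate-averaged calcium response above the buffer-only control mean plus 5 SD of those controls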;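 note: integrated fluorescence ratio F max minus min over baseline F0; higher response in RGS4-induced cells means RGS4 inhibition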
RGS4 uninduced: counter-screen for RGS4 inhibitors: effect in non-induced cells; activity (percent), % at 10 µM; shares compounds with RGS4 block; AID 493000; 20% of 1,900 active; HEK293 M3R non-induced, carbachol calcium Fluo-4; submaximal (EC20) carbachol stimulus; buffer wells 0%, carbachol control wells 100%; call rule not given here;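 note: RGS4 induction absent so cells express M3R without RGS4; higher means more calcium signal and flags a non-specific hit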
M3R basal Ca ctr: second counter-screen for RGS4 inhibitors: non-induced cells without carbachol; shares compounds with RGS4 block; HEK293 M3R/RGS4 non-induced, Fluo-4 calcium, no carbachol; normalised: buffer wells 0%, carbachol wells 100%; calcium response (agonist-mode artifact), % at 10 µM; 22% of 1,900 active; AID 493001;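 active = duplicate-averaged calcium rise in uninduced cells above buffer wells' mean plus 5 SD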
Hits are given with their value; i = inactive; nt = not tested or not shown. A selection: hits, their analogues and other compounds. The true share with any hit is near 3.5%.

SMILES | MrgX1 PAM | MrgX1 antag | RGS4 block | MrgX1 agonist | RGS4 act | RGS4 inh valid | RGS4 uninduced | M3R basal Ca ctr
CCCNC(C)C(=O)Nc1ccccc1C (stereo not drawn) | i | i | 4.8 | i | i | 6.5% | i | i
CCC1=NN2C(=N)/C(=C/c3ccc(OS(=O)(=O)c4ccc(C)cc4)c(OC)c3)C(=O)N=C2S1 | i | i | i | i | i | nt | nt | nt
O=C(NC(C(=O)c1ccccc1)N1CCOCC1)c1ccccc1 (stereo not drawn) | i | i | i | i | i | nt | nt | nt
O=S(=O)(c1ccccc1)N1N=C(c2cccs2)CC1c1ccc(F)cc1 (stereo not drawn) | i | i | i | i | i | nt | nt | nt
COc1ccc(-c2cn[nH]c2-c2ccc(OCc3ccc([N+](=O)[O-])cc3)cc2O)cc1OC | i | i | i | i | i | nt | nt | nt
CC(=O)N/N=C(/c1ccccc1)C(O)c1ccccc1 (stereo not drawn) | i | i | i | i | i | nt | nt | nt
COc1ccc(Br)cc1CN1CCN(S(=O)(=O)Cc2ccccc2)CC1 | i | i | 28 | i | i | i | i | i
COc1ccc(/C=C/C(=O)c2ccc([N+](=O)[O-])o2)cc1OC | i | i | i | i | i | nt | i | i
Brc1ccc(-c2c[n+]3c(n2-c2ccccc2)SCC3)cc1 | i | i | i | i | i | nt | nt | nt
Cn1c2ccccc2c2cc(/C=N/NC(=O)c3cc(O)cc(O)c3)ccc21 | i | i | i | i | -7.2 | i | i | i
O=C(O)c1ccc(/C=C2\COc3ccccc3C2=O)cc1 | i | i | 31 | i | i | 45% | i | i
CCc1cccc(CC)c1NC(=S)NCCc1c(C)[nH]c2ccccc12 | i | i | 6.23 | i | i | 21.5% | i | i
COc1cc(CN2CCN(C(O)(c3ccccc3)c3ccccc3)CC2)cc(OC)c1OC | i | i | i | i | i | nt | nt | nt
CNC(=O)c1ccccc1Nc1ccc(SC(F)F)cc1 | i | i | i | i | i | nt | nt | nt
Cc1ccc(CSCc2ccc(C(=O)O)o2)cc1 | i | i | 5 | i | i | i | i | i
CCOC(=O)N1CCN(S(=O)(=O)c2ccc(C(=O)N(CCCN(C)C)c3nc4c(C)c(C)ccc4s3)cc2)CC1 | i | i | i | i | i | nt | nt | nt
CN(CC(=O)Nc1ccc(Cl)c(C(F)(F)F)c1)C(=O)c1ccc(N2CCOCC2)c([N+](=O)[O-])c1 | i | i | 5.4 | i | i | 12% | i | 7.5%
COc1ccc(C(=O)c2sc(Nc3ccccc3)nc2N)cc1 | i | i | i | i | i | i | i | i
Nc1nn2cc(-c3ccc(Br)cc3)nc2c2ccccc12 | i | i | 7 | i | i | 10% | i | i
O=C(Oc1cccc2cccnc12)c1ccc(N2C(=O)C3C4CCC(C4)C3C2=O)cc1 (stereo not drawn) | i | i | i | i | i | nt | i | 7.0%
CCCN(Cc1ccc(N(C)C)cc1)CC1CC1 | i | i | i | i | i | nt | nt | nt
CCc1ccc(-c2nc(CS(=O)CC(=O)NC3CCCCCC3)c(C)o2)cc1 (stereo not drawn) | i | i | i | i | i | nt | nt | nt
Cc1nc2ccccc2c2c1C(=O)NC2=O | i | i | i | i | i | nt | nt | nt
Cc1ccc(C2CC(c3cccs3)=NN2S(=O)(=O)c2ccc(C)cc2)cc1 (stereo not drawn) | i | i | i | i | i | nt | i | 32%
CCc1nc(N2CCOCC2)c(C#N)c2c1CCCC2 | i | i | i | i | i | nt | nt | nt
COc1ccc(/C=C\C(=O)c2c(O)ccc3c(C)cc(=O)oc23)cc1OC | i | i | 6.7 | i | i | 8.0% | i | i
COc1cc(/C=C2/S/C(=N/S(=O)(=O)c3ccccc3)NC2=O)c([N+](=O)[O-])cc1OC | i | i | 5.9 | i | i | 38% | 50% | i

Screens (PubChem)
